# Screens: PubChem BioAssay, several laboratories
# ATG4B inh = ATG4B protease inhibitors, primary screen, biochemical, fluorescence, uHTS. Cysteine protease ATG4B (Homo sapiens), Q9Y4P1. ATG4B cleavage of LC3-PLA2, NBD-HPC fluorescence, 1 h. inhibition, % at 8.33 µM. 340,000 compounds, 0.51% hits. AID 504462, 2011; in the data active means inhibition above about 40%
# UCH37 DUB inh = inhibitors of human UCH37 deubiquitinase, primary screen, biochemical, Ub-AMC cleavage, fluorescence; AID 588478, 2011; purified proteasome/UCH37; inhibition, % (no concentration beside the values); 330,000 compounds, 0.33% hits; Ubiquitin carboxyl-terminal hydrolase isozyme L5 (Homo sapiens), Q9Y5K5;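 active means mean inhibition over replicate wells above about 20%, limit read from the data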
# Target sequence (Q9Y5K5 whole entry, looked up): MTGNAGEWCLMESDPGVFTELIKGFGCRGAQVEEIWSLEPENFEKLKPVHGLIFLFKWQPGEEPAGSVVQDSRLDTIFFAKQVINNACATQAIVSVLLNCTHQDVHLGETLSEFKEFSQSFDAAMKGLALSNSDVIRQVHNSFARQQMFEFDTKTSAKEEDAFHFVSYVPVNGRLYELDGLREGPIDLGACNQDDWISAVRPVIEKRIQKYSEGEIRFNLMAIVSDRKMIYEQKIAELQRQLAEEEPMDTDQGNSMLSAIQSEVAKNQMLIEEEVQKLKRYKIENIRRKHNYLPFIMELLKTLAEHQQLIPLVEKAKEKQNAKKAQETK
#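 Signal – fluorescence, ex 355 nm, em 460 nm · System – Proteasome-bound UCH37 · Input – 0.15 nM proteasome as dispensed · Timing – 30 min preincubation with enzyme, 25 min cleavage at room temperature · Read-out basis – percent inhibition of cleavage signal versus uninhibited and no-proteasome wells · Medium – Tris-HCl pH 7.4 with ATP-MgCl2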
# NadD block = inhibitors of S. aureus NadD, primary screen, biochemical, colorimetric, uHTS; Nicotinate-nucleotide adenylyltransferase NadD (Staphylococcus aureus N315); purified NadD enzyme, colorimetric absorbance read-out; inhibition, % at 20 µM; 360,000 compounds, 0.78% hits; AID 602399, 2012; in the data active means inhibition above about 26%
# SENP1 FRET inh = human SENP1 catalytic domain inhibitors, primary screen, biochemical, FRET, uHTS; Sentrin-specific protease 1 (Homo sapiens), Q9P0U3; recombinant SENP1 catalytic domain, CyPet-SUMO1-YPet FRET cleavage; inhibition, % at 10 µM; 360,000 compounds, 0.21% hits;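 active means inhibition at least 30% at 10 µM, raw YFP signal under a set limit, fluorescence ratio 0.5 to 1.5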
# Target sequence (Q9P0U3 419-644 limits assumed): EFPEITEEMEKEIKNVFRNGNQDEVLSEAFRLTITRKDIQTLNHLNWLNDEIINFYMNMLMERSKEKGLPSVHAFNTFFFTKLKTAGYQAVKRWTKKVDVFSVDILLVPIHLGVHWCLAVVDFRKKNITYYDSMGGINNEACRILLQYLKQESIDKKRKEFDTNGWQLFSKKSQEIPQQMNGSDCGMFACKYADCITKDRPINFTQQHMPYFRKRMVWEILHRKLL
#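 Controls: no-enzyme wells low, DMSO-plus-enzyme wells high control. Test system: human recombinant His6-tagged SENP1 catalytic domain enzyme. Reagent: SFCypet-SUMO1-SFYpet FRET protein substrate, 25 nM final. Doses: one dose per compound, 10 µM, 0.5% DMSO. Detection: FRET, CFP and YFP emission. Timing: 50 min reaction at room temperature.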
# GRIN3A LBD mod = binders of NR3A ligand-binding domain, primary screen, biophysical, differential scanning fluorimetry, uHTS; NR3A LBD differential scanning fluorimetry, Tm shift; 0% = protein alone, 100% = glycine-bound protein; Tm shift relative to glycine control, % at 25 µM; 340,000 compounds, 2.5% hits;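 active means melting temperature shift of at least 10% of the positive control shift, at one fixed dose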
# ATG4B conf = ATG4B protease inhibitors, retest, confirmation, biochemical, fluorescence, single concentration; shares compounds with ATG4B inh; ATG4B protease fluorescent substrate cleavage assay; inhibition, % at 8.33 µM; 320 compounds, 92% hits; AID 504757, 2011; in the data active means inhibition above about 39%
# PLA2 ctr = PLA2 enzyme inhibition, counter-screen for ATG4B inhibitor project, biochemical, single concentration, uHTS hits | shares compounds with ATG4B inh | purified PLA2, NBD-C6-HPC fluorescence, 45 min | inhibition, % at 8.33 µM | 1,600 compounds, 66% hits; in the data active means inhibition above about 50%
# Hits are given with their value; – = inactive; · = no result given. Hits are enriched below; roughly 3.6% of the tested compounds scored in any of these assays.
SMILES,ATG4B inh,UCH37 DUB inh,NadD block,SENP1 FRET inh,GRIN3A LBD mod,PLA2 ctr,others
CCOC(=O)C(=NNc1cc(Cl)ccc1Cl)N1CCOCC1,·,–,·,·,·,·,
COC(=O)C(C=NOCc1ccc([N+](=O)[O-])cc1)NC(=O)c1ccccc1 (configuration not stated),·,–,·,·,·,·,
Cc1nc(N2CCN(C(=O)c3cccs3)CC2)c2c3c(sc2n1)CCCC3,78.0,–,–,–,–,85.9,
Cn1cccc1C(=O)NC(=O)COC(=O)c1cc(S(=O)(=O)N2CCCCC2)ccc1Cl,51,–,–,–,–,52,
CC(C)c1ccc(NC2CCCN(C(=O)CCN3Cc4ccccc4C3=O)C2)cc1 (configuration not stated),44,–,–,–,–,–,ATG4B conf=73
CCNC(=S)N1CCN(c2nc(CC)nc3sc4c(c23)CCCC4)CC1,72.6,–,–,–,–,83.0,
O=C1c2ccccc2C(=O)N1CCc1c(-c2ccccc2)[nH]c2ccccc12,–,·,–,–,–,·,
Cc1ccc(S(=O)(=O)Oc2ccccc2C=NNC(=O)c2c(Cl)cnn2C)cc1,·,–,·,·,·,·,
C/C(C=Nn1c(C)n[nH]c1=S)=C/c1ccccc1,·,–,·,·,·,·,
CN1CCC2(CC1)N=C(c1ccc(F)cc1)C(=S)N2C(=O)c1ccc(C(C)(C)C)cc1,45,–,–,–,–,–,
Cc1ccc(-c2csc(NC(=O)c3ccccc3F)c2C(=O)O)cc1,55,–,–,–,–,58,
CCCCC(CC)CN=C(N)NC(N)=NCCCCCCN=C(N)NC(N)=NCC(CC)CCCC (configuration not stated),69.5,–,–,–,–,–,ATG4B conf=–
C=CCN1C(c2ccc(Br)cc2)=CS/C1=C(/C#N)c1nnc(N2CCOCC2)n1-c1ccccc1,61,–,–,–,–,70,
O=C(O)c1ccccc1NN=Cc1c(Sc2nnnn2-c2ccccc2)nc2ccccn2c1=O,·,–,·,·,·,·,
COC(=O)c1c(N)[nH]c(C(=O)c2ccccc2)c1-c1ccccc1Br,·,·,–,–,·,·,
COc1ccc(N(CC(=O)NN=Cc2ccccc2F)S(=O)(=O)c2ccccc2)cc1,·,–,·,·,·,·,
O=C(OCCN1C(=O)c2cccc3c(N4CCOCC4)ccc(c23)C1=O)c1ccccc1Cl,–,–,–,–,–,·,
CC1CCCCC1NCC(=O)Nc1ccccc1-c1ccccc1 (configuration not stated),48.2,–,–,–,–,53.2,
Cc1ccc(-n2cccc2/C=C2/C(=N)N3C(=NC2=O)SN=C3S(C)(=O)=O)cc1Cl,65,–,–,–,–,52,
CCc1ccc(C(C)=NNc2ccc([N+](=O)[O-])cc2)cc1,·,–,·,·,·,·,
Nc1ccc(O)c2c1C(=O)c1ccccc1C2=O,–,·,–,–,–,·,
Cc1nc(-c2ccccc2)sc1C(=O)Nc1ccccc1F,–,–,–,–,–,·,
O=C(CCc1cccc(Cl)c1)N1CCCC(Nc2ccccc2)C1 (configuration not stated),48,·,–,–,–,–,
COCCOc1ccc(C(F)(F)F)cc1NC(=O)CN1C(=O)NC2(CCc3ccccc32)C1=O (configuration not stated),98.5,–,–,–,–,–,
O=C(NN=Cc1ccc2c(c1)OCO2)c1ccc(NC(=O)c2ccccc2Cl)cc1,·,–,·,·,·,·,
SMILES,ATG4B inh,UCH37 DUB inh,NadD block,SENP1 FRET inh,GRIN3A LBD mod,PLA2 ctr,others
Cc1cc(Cl)ccc1OC(C)C(=O)Nc1ccc(S(=O)(=O)N2CCOCC2)cc1 (configuration not stated),–,–,–,–,–,·,
Cc1sc(NC(=O)c2ccccc2)c(C(=O)c2ccccc2)c1C,50.2,–,–,–,–,–,ATG4B conf=72.8
O=C(/C=C/c1cn(CC(O)CN2CCCCC2)c2ccccc12)c1ccccc1 (configuration not stated),–,–,–,–,–,·,
O=C(COc1ccccc1[N+](=O)[O-])Nc1ccccc1N1CCCCC1,43.2,–,–,–,–,73.5,
NC(=O)c1ccc(OCC(F)(F)C(F)(F)C(F)(F)C(F)(F)C(F)(F)C(F)F)cc1,91,–,–,–,–,92,
COc1cccc(NC(=O)NC2CCCc3ccccc32)c1 (configuration not stated),62,–,–,–,–,62,
CC(C)(C)c1nnc(NN=Cc2ccccc2)n(N)c1=O,·,–,·,·,·,·,
O=C(CCCOc1ccc(Cl)cc1Cl)N1CCc2ccccc2C1,50,–,–,–,–,51,
Oc1ccccc1CN(Cc1ccco1)CC(O)COCc1ccc(Cl)cc1 (configuration not stated),40,–,–,–,–,–,
Cc1ccc(S(=O)(=O)Nc2ccc3c4c(cccc24)CC3)c(C)c1,63,–,–,–,–,78,
COc1cc(C(=O)NCC(=O)NN=Cc2cccc(OC(=O)c3ccco3)c2)cc(OC)c1OC,·,–,·,·,·,·,
CC(NS(=O)(=O)c1ccc(CCC(=O)NCc2cccnc2)cc1)c1ccccc1 (configuration not stated),90,–,–,–,–,–,
COC(=O)COc1ccc(-c2ccc(F)cc2)cc1C=O,43,–,–,–,–,59,
O=c1cc(-c2ccc(Cl)cc2)[nH]c2ccccc12,–,–,·,·,–,·,
COc1ccc(OCC(=O)Nc2ccc(C(=O)Nc3ccccc3C(=O)O)cc2)cc1,–,–,–,–,–,·,
CCOC(=O)c1c(C)nc2sc(C(N)=O)c(N)c2c1-c1ccc(OC)cc1,65,–,–,–,–,74,
CC(=O)Nc1ccc(O)c(-c2nc3ccccc3s2)c1,–,–,–,–,–,·,
Cc1sc2nc(C3CC3)nc(SCC(=O)N3c4ccccc4CC3C)c2c1C (configuration not stated),68.3,–,–,–,–,84.6,
O=C(c1ccco1)N1CCN(c2nc(C3CC3)nc3sc4c(c23)CCCC4)CC1,92.6,–,–,–,–,90.8,
Cc1nn(-c2ccccc2)c(N2CCCC2)c1C=NNC(=O)c1ccccc1O,·,–,·,·,·,·,
Cc1ccc(C)c(CSc2nnc(-c3cccs3)n2Cc2ccco2)c1,83,–,–,–,–,77,
Cc1nn(CCCC(=O)Nc2cc(Oc3ccc(F)cc3)cc([N+](=O)[O-])c2)c(C)c1[N+](=O)[O-],56,–,–,–,–,60,
Cc1nn(-c2cccc(C(F)(F)F)c2)c(Cl)c1/C=N/Nc1cccc(C(=O)O)c1,56.8,·,–,–,–,66.7,
